Reference: publication PMC10825549 (JID Innovations, 2023)

Key:
Jak1 = Jak1 (Homo sapiens, UniProt P23458); experiment: Inhibition of catalytic domain activity, Jak1; assay type: biochemical
Method in brief: (§1)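 Z′-LYTE biochemical kinase assay run by the vendor per manufacturer's protocol. Each kinase plate carried 0%/100% phosphorylation and 0%/100% inhibition controls. Development-reaction and compound-fluorescence interference controls at each compound concentration. n = 1 per kinase.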

TYK2 = TYK2 (Homo sapiens, UniProt P29597); experiment: Inhibition of catalytic domain activity, TYK2; assay type: biochemical
TYK2, sequence (P29597 897-1176 limits assumed): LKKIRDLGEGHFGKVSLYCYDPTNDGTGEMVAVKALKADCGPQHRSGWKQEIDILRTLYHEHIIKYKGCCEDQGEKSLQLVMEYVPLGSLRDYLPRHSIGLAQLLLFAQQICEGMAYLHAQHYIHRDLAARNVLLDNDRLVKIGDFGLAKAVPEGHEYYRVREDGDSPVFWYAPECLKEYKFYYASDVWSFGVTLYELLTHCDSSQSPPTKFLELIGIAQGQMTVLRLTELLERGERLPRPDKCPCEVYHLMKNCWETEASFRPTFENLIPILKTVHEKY
Method in brief: as §1

Aurora A = Aurora A (Homo sapiens, UniProt O14965); experiment: IC50 for kinases of potential cross-over; assay type: biochemical
Aurora A, sequence (O14965 whole entry): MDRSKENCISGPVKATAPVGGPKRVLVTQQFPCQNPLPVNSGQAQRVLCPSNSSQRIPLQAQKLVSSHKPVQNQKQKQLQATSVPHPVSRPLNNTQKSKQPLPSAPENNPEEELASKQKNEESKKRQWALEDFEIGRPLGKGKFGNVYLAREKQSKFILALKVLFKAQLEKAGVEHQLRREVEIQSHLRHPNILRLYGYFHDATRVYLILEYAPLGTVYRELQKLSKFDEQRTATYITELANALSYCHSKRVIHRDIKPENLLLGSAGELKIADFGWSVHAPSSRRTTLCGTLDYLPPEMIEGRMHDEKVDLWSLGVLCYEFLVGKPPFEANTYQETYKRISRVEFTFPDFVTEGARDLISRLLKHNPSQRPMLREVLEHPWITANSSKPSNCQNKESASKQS

KDR (VEGFR2) = KDR (VEGFR2) (Homo sapiens, UniProt P35968); experiment: IC50 for kinases of potential cross-over; assay type: biochemical
KDR (VEGFR2), sequence (P35968 20-1356): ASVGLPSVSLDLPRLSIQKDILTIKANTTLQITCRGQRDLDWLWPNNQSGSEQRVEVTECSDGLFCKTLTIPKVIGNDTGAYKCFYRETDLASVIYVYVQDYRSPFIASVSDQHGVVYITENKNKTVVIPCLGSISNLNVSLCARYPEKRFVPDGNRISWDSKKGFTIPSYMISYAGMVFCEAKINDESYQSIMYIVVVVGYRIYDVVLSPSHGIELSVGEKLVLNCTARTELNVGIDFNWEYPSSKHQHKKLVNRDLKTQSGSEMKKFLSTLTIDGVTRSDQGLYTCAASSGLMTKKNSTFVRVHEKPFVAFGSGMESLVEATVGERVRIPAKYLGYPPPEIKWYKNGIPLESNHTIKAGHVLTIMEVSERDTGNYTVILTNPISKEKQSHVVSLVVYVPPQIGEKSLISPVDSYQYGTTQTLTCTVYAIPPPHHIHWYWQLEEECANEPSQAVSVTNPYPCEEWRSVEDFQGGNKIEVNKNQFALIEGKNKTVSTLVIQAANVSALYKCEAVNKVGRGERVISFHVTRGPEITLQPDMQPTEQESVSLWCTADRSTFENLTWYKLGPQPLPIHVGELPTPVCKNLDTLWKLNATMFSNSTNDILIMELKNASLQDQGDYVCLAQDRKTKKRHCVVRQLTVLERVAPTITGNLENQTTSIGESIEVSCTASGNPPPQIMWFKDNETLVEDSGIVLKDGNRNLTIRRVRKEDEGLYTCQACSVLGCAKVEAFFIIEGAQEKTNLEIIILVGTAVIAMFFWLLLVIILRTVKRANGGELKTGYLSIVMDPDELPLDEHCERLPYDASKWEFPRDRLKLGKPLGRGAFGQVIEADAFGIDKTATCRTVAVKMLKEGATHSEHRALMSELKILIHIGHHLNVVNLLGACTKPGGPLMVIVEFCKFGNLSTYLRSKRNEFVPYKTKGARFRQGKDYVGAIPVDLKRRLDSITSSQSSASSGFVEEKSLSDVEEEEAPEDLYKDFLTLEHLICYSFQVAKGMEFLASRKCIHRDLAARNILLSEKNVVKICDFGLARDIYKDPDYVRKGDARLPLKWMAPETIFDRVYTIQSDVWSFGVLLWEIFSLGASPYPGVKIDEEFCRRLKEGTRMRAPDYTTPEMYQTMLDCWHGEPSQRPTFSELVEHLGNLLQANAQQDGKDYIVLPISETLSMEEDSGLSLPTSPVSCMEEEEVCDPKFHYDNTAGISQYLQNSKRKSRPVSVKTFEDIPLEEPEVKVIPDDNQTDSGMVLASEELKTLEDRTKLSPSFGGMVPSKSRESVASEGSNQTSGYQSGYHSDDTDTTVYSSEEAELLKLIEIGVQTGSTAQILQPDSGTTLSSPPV

HPK1 (MAP4K1) = HPK1 (MAP4K1) (Homo sapiens, UniProt Q92918); experiment: IC50 for kinases of potential cross-over; assay type: biochemical
HPK1 (MAP4K1), sequence (Q92918 whole entry): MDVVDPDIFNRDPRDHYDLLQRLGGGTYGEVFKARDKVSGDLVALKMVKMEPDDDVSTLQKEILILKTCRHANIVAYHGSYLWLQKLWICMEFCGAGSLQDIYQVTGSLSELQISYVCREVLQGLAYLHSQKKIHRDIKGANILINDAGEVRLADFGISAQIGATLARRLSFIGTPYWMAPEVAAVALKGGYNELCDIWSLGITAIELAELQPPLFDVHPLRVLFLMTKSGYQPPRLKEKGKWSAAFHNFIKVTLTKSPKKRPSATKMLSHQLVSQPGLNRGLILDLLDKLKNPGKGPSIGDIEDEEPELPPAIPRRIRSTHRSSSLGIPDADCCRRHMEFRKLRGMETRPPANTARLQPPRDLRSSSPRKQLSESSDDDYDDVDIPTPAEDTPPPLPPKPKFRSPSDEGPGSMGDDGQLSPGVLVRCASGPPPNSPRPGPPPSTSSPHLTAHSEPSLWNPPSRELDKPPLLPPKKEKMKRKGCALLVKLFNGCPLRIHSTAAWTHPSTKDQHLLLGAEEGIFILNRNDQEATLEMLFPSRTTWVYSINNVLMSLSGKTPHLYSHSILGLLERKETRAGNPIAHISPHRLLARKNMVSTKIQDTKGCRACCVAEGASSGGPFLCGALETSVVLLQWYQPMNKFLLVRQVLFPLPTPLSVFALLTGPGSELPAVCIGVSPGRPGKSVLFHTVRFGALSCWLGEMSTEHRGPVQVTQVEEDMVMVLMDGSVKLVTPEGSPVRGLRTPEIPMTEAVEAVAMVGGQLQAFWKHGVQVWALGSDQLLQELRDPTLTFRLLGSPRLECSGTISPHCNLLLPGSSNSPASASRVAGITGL

MKNK1/MNK1 = MKNK1/MNK1 (Homo sapiens, UniProt Q9BUB5); experiment: IC50 for kinases of potential cross-over; assay type: biochemical
MKNK1/MNK1, sequence (Q9BUB5 whole entry): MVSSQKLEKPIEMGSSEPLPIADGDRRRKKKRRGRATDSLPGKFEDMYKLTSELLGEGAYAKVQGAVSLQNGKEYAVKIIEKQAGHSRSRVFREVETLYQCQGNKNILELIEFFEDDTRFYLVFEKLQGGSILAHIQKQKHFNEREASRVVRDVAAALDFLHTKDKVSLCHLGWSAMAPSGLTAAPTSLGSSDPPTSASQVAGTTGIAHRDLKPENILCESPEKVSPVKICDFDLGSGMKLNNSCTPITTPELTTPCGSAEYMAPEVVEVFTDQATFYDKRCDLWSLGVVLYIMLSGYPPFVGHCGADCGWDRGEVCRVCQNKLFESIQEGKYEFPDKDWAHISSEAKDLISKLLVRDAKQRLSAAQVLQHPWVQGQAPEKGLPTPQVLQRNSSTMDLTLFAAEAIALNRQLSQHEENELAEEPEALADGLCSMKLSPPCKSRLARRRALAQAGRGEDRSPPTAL

FLT4 (VEGFR3) = FLT4 (VEGFR3) (Homo sapiens, UniProt P35916); experiment: IC50 for kinases of potential cross-over; assay type: biochemical
FLT4 (VEGFR3), sequence (P35916 25-1363): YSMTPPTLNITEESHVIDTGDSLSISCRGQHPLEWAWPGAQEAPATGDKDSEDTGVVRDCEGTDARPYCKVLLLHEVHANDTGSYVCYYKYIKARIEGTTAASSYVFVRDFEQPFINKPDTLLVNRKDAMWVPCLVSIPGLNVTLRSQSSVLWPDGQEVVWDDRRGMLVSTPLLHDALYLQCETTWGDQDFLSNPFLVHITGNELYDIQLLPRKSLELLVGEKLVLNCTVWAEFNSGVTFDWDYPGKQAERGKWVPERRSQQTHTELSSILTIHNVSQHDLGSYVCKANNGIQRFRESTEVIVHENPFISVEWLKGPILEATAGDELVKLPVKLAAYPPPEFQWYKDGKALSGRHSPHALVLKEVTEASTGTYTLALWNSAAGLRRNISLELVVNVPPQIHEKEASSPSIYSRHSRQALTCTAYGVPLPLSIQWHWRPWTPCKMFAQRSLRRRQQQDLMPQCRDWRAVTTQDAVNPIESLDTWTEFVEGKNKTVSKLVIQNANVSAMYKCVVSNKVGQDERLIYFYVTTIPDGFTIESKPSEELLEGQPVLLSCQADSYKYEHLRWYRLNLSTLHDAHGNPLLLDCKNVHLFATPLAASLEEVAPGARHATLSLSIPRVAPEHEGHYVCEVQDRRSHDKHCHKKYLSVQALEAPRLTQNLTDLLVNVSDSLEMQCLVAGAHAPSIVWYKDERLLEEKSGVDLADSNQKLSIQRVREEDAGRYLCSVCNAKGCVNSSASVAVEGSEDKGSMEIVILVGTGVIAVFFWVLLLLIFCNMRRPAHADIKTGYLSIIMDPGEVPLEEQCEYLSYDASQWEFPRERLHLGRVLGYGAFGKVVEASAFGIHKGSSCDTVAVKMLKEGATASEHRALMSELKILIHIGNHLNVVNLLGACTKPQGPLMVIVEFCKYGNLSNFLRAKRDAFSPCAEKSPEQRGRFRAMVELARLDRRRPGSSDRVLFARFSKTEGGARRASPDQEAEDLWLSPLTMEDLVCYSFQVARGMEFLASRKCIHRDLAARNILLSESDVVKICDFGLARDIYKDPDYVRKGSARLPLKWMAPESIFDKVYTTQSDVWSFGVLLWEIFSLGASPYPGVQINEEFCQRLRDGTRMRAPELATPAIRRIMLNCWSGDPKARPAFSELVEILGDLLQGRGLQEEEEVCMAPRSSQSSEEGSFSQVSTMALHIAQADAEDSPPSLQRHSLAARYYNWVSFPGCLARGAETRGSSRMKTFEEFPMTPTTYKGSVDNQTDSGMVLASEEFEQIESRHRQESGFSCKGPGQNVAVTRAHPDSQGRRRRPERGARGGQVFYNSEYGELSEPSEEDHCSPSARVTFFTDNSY

Jak2/2 = experiment: Inhibition of GM-CSF-induced STAT phosphorylation in PBMCs; assay type: cell-based, human
Method in brief: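 Ficoll-isolated human PBMCs, cryopreserved, thawed into RPMI/10% heat-inactivated FBS assay medium, 200,000 cells/well. Serially diluted test compound (final 20 μM to 2 × 10−6 μM) or 0.1% DMSO vehicle preincubated 1 h at 37 °C. Cytokine then added for 5–10 min, followed by 30 min shaking at 4 °C and lysis. Phospho-STAT5/STAT4 by MSD immunoassay, phospho-STAT1 by ELISA. IC50 reported as mean ± SD.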

[1] = Metabolic stability in liver microsomes; assay type: in vitro ADME; details: human
Method in brief: (§2)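 Test compound from 1 mM DMSO solution preincubated 5 min with dog, human, monkey, rat or minipig liver microsomes. NADPH (10 mM) then added. Reactions stopped at 0, 5, 15 and 30 min with 0.05% formic acid in acetonitrile containing loperamide internal standard. Supernatants analysed by LC-MS/MS; n = 1 per microsome species.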

[2] = Metabolic stability in liver microsomes; assay type: in vitro ADME; details: mouse
[3] = Metabolic stability in liver microsomes; assay type: in vitro ADME; details: minipig
Method in brief: as §2

CYP2C8 = CYP2C8 (Homo sapiens, UniProt P10632); experiment: Cytochrome P450 phenotyping; assay type: in vitro ADME; details: recombinant human CYP2C8; with NADPH; 60 minutes; n = 1
Method in brief: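 Recombinant human CYPs prepared at CYP1A2 200 nM, CYP2B6/2C8 250 nM, CYP2C9 100 nM, CYP2D6 50 nM. Test compound added as 2 μM DMSO dosing solution on ice. Plate prewarmed, then 8 mM NADPH solution or blank buffer added. Incubation 60 min (1A2, 2B6, 2C8) or 30 min (2C9, 2D6). Stopped with acetonitrile plus internal standard; supernatant by LC-MS/MS; n = 1.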

CYP2C19 = CYP2C19 (Homo sapiens, UniProt P33261); experiment: Cytochrome P450 phenotyping; assay type: in vitro ADME; details: recombinant human CYP2C19; with NADPH; 60 minutes; n = 1
minipig = experiment: 7-day minipig study: dermal tolerability; assay type: in vivo; details: 2% solution applied to the skin for 7 consecutive days
Method in brief: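 Each minipig (1 male, 1 female) received topical test compound and matching placebo formulations once daily on designated skin areas. Animals were checked daily for clinical signs. Application sites were scored for dermal irritation by a modified Draize procedure.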

[4] = 28-day minipig repeat exposure study: toxicokinetics; assay type: in vivo; details: for concentration at 0 h / concentration at 0.5 h / concentration at 1 h / concentration at 2 h / concentration at 4 h / concentration at 8 h / concentration at 12 h / concentration at 24 h: both, plasma, topical; for concentration in the skin: terminal sacrifice (day 28)
Method in brief: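 Topical solution applied to minipigs once daily for 28 days at 0, 40, 80 or 160 mg/day, left on skin 20–22 h, then wiped with moist towel. Jugular blood collected days 1 and 28, pre-dose and ~0.5, 1, 2, 4, 8, 12, 22 h after application, after IM acepromazine 0.2–0.4 mg/kg. Pigs nonfasted; K2 EDTA plasma; validated LC-MS/MS.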

Jak1/3 = experiment: IC50 of ATI-1777 for inhibiting Jak1/3 used as plasma reference level; details: reference level for plasma concentrations; assay not described
[5] = system: moderate or severe atopic dermatitis; experiment: Phase 2a study ATI-1777-AD-201: efficacy; assay type: in vivo, human
Method in brief: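 Randomized 1:1, double-blind, vehicle-controlled, 14 US sites; stratified by severity. Adults 18–65 with moderate/severe AD (IGA 3–4, 3–20% BSA). Up to 8 ml 2.0% w/w solution or vehicle applied twice daily for 28 days, 2-week follow-up. mEASI, IGA, BSA assessed days 8, 15, 28; PP-NRS tracked. MMRM, 1-sided tests, full analysis set (23 vs 25).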

[6] = day 28, 2% topical solution twice daily, n = 23

Jak1, sequence (P23458 875-1153 limits assumed): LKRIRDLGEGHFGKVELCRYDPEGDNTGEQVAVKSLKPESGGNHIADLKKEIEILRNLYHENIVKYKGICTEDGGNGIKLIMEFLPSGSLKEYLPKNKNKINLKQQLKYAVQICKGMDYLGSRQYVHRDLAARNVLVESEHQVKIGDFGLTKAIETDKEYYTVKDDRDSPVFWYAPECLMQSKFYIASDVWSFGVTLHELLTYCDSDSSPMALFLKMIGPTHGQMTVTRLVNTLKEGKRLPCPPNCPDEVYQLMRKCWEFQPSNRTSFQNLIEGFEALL

CCOC(=O)c1cnc2[nH]ccc2c1N[C@@H]1CCCN(C(=O)CC#N)C1 [ATI-1777, ethyl (R)-4-((1-(2-cyanoacetyl)piperidin-3-yl)amino)-1H-pyrrolo[2,3-b]pyridine-5-carboxylate]
IC50 (Jak1): 1.5 nM | Fold Selectivity (Jak1; Jak1 reference line of Table 2): 1 fold | IC50 (TYK2): 19 nM | IC50 (Aurora A): 641 nM | Fold Selectivity (Aurora A; Aurora A vs Jak1 (= 1)): 427 fold | IC50 (KDR (VEGFR2)): 127 nM | Fold Selectivity (KDR (VEGFR2); KDR (VEGFR2) vs Jak1 (= 1)): 85 fold | IC50 (HPK1 (MAP4K1)): 285 nM | Fold Selectivity (HPK1 (MAP4K1); HPK1 (MAP4K1) vs Jak1 (= 1)): 190 fold | IC50 (MKNK1/MNK1): 584 nM | Fold Selectivity (MKNK1/MNK1; MKNK1/MNK1 vs Jak1 (= 1)): 389 fold | IC50 (FLT4 (VEGFR3)): 113 nM | Fold Selectivity (FLT4 (VEGFR3); FLT4 (VEGFR3) vs Jak1 (= 1)): 75 fold | Fold Jak1/3 (Jak2/2; GM-CSF, Jak2/2 vs Jak1/3): 41.8 fold | IC50 (Jak2/2; Homo sapiens, PBMC, read-out: IC50 Mean ± SD): 794 ± 121 nM | CLint scaled [1]: 200 mL/min/kg | microsomal CLint [1]: 74 µL/min/mg | half-life ([1]; T1/2, Study 1, n = 1): 8.71 min | half-life ([1]; T1/2, Study 2, n = 1): 19 min | CLint scaled [2]: 3280 mL/min/kg | half-life [2]: 1.66 min | CLint scaled [3]: 365 mL/min/kg | microsomal CLint [3]: 295 µL/min/mg | half-life ([3]; T1/2, Study 1, n = 1): 2.85 min | half-life ([3]; T1/2, Study 2, n = 1): 5 min | Percentage Remaining (CYP2C8): 41.2% | Percentage Remaining (CYP2C19): 75.5% | clinical observations and clinical pathology parameters (minipig): no adverse clinical observations or changes in clinical pathology parameters | quantifiable plasma concentrations ([4]; 160 mg group, day 28, all pigs): < 6.26 ng/mL | plasma concentrations when quantifiable ([4]; 40 and 80 mg/day, days 1 and 28, nonquantifiable in most pigs): ≤ 4.94 ng/mL | concentration at 0 h ([4]; 40 mg/day): 0.34 ng/mL | concentration at 0.5 h ([4]; 40 mg/day): 0.143 ng/mL | concentration at 1 h ([4]; 40 mg/day): 0.0685 ng/mL | concentration at 2 h ([4]; 40 mg/day): 0.108 ng/mL | concentration at 4 h ([4]; 40 mg/day): 0.121 ng/mL | concentration at 8 h ([4]; 40 mg/day): 0 ng/mL | concentration at 12 h ([4]; 40 mg/day): 0 ng/mL | concentration at 24 h ([4]; 40 mg/day): 0 ng/mL | concentration at 0 h ([4]; 80 mg/day): 0.118 ng/mL | concentration at 0.5 h ([4]; 80 mg/day): 0.647 ng/mL | concentration at 1 h ([4]; 80 mg/day): 0.0995 ng/mL | concentration at 2 h ([4]; 80 mg/day): 0.197 ng/mL | concentration at 4 h ([4]; 80 mg/day): 0.193 ng/mL | concentration at 8 h ([4]; 80 mg/day): 0.173 ng/mL | concentration at 12 h ([4]; 80 mg/day): 0.823 ng/mL | concentration at 24 h ([4]; 80 mg/day): 0 ng/mL | concentration at 0 h ([4]; 160 mg/day): 1.82 ng/mL | concentration at 0.5 h ([4]; 160 mg/day): 0.479 ng/mL | concentration at 1 h ([4]; 160 mg/day): 1.14 ng/mL | concentration at 2 h ([4]; 160 mg/day): 1.12 ng/mL | concentration at 4 h ([4]; 160 mg/day): 0.755 ng/mL | concentration at 8 h ([4]; 160 mg/day): 0.684 ng/mL | concentration at 12 h ([4]; 160 mg/day): 1.02 ng/mL | concentration at 24 h ([4]; 160 mg/day): 0.0569 ng/mL | concentration in the skin ([4]; females): ≥ 1960 ng/g | concentration in the skin ([4]; males): ≥ 4280 ng/g | IC50 of ATI-1777 for inhibiting Jak1/3 (Jak1/3): 0.045 µg/mL | least squared means change from baseline of PP-NRS score ([5]; SE = 0.548, P = .060 vs vehicle): −2.92 | BSA affected by AD, change from baseline ([5]; day 8): −1.55% | BSA affected by AD, change from baseline ([5]; day 15): −3.33% | participants achieving a 50% reduction in mEASI [5, 6]: 91.3% | participants achieving a 75% reduction in mEASI [5, 6]: 65.2% | BSA affected by AD, change from baseline ([5]; day 28, P < .001 vs vehicle): −5.59% | percentage reduction from baseline in mEASI score ([5]; day 28, mixed model for repeated measures without imputation, SE = 5.943): 78.46% | participants achieving an IGA score of 0 or 1 with ≥2 point improvement ([5]; end of treatment period (day 28), P = .131 vs vehicle, n = 23): 39.1%
